Results published in ChEMBL document CHEMBL3525967, “In vitro glucuronidation of the antibacterial triclocarban and its oxidative metabolites” (Drug Metab Dispos, 2012).
Each block holds one compound with its values, some of them ahead of it.

What was measured:
[1] = Intrinsic clearance in cynomolgus monkey liver microsomes after 30 mins by LC-ESI-MS analysis; assay type: ADME, Macaca fascicularis; settings: 0.5 h
Summary of the method: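 2'-OH-TCC at 0.2, 0.5, 1, 2, 3, 5, 10 and 50 µM incubated with liver microsomes (alamethicin, MgCl2, saccharolactone, UDPGA; 37 °C), sampled at 5, 10, 15 and 30 min. Samples ≥5 µM diluted 1:9 in ACN; LC-ESI-MS. KM and vmax fitted from rate vs concentration; intrinsic clearance derived from these; mean and SD of three.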

[2] = molecular target: T1, UDP-glucuronosyltransferase 1A9 (Homo sapiens, UniProt O60656); test: Drug metabolism assessed as human UGT1A9-mediated N-glucuronide-triclocarban formation expressed in baculovirus infected insect sf9 cells incubated for 5 mins prior to UDPGA addition measured after 30 mins by LC-ESI-MS analysis; assay type: ADME; settings: sf9, 0.5 h
T1 sequence (O60656 whole entry): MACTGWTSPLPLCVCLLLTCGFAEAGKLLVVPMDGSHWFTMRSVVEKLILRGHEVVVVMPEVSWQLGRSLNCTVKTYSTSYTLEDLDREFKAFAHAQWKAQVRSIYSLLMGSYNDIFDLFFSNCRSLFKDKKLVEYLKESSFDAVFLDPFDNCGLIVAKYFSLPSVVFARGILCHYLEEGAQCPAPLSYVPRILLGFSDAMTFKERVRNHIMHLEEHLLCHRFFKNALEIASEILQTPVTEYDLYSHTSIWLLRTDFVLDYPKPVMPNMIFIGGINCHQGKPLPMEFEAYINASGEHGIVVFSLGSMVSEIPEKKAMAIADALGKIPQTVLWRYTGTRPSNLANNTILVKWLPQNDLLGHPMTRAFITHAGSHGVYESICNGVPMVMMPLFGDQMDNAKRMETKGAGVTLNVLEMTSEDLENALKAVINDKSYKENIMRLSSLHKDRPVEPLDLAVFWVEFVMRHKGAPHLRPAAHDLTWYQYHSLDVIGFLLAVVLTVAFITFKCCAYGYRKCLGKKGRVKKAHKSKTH
Summary of the method: (§1)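 TCC was incubated at 10 µM (2% DMSO) in 100 mM phosphate pH 7.4 with alamethicin-treated microsomes or Supersomes, 10 mM MgCl2 and 10 mM saccharolactone. After 5 min pre-incubation at 37 °C, UDPGA was added to start the reaction. Protein was raised up to 2 mg/mL. Samples were quenched in ACN with 1 µM DCC internal standard, centrifuged, and N-glucuronides detected by LC-ESI-MS/MS in SRM mode.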

[3] = molecular target: T2, UDP-glucuronosyltransferase 1A10 (Homo sapiens, UniProt Q9HAW8); test: Drug metabolism assessed as human UGT1A10-mediated N'-glucuronide-triclocarban formation expressed in baculovirus infected insect sf9 cells incubated for 5 mins prior to UDPGA addition measured after 5 to 30 mins by LC-UV analysis; assay type: ADME
T2 sequence (Q9HAW8 whole entry): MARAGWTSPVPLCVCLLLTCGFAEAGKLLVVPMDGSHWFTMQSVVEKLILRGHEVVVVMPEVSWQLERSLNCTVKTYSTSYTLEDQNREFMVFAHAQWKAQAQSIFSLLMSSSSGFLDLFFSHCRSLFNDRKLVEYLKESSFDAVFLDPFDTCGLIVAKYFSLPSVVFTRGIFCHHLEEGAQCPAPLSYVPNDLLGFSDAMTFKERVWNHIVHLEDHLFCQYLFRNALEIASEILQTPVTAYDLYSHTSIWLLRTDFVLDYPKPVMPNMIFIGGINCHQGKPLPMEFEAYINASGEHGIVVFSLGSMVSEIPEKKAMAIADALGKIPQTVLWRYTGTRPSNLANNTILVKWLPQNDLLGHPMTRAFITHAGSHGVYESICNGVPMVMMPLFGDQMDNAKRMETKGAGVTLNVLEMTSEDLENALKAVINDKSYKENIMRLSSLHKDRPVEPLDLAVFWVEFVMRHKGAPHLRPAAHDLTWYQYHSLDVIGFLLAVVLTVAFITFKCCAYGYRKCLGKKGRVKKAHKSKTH
Summary of the method: (§2)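 Microsomes or UGT Supersomes (5 µg protein) were held 15 min on ice with alamethicin in 100 mM potassium phosphate pH 7.4. TCC was added at 10 µM (2% DMSO) with 10 mM MgCl2 and 10 mM saccharolactone, pre-warmed 5 min at 37 °C, then started with UDPGA. Samples at 5, 10, 15 and 30 min were quenched in ACN. Product was read by LC-UV at 265 nm; rate came from regression over time, three incubations.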

[4] = Drug excretion in Sprague-Dawley rat urine assessed as 3'-O-glucuronide-triclocarban formation at 1 mg/kg, po by LC-MS analysis; assay type: ADME, organism-based; set-up: dose 1 mg/kg, route oral; settings: in vivo
[5] = Drug metabolism in cynomolgus monkey liver microsomes assessed as N-glucuronide-triclocarban formation incubated for 5 mins prior to UDPGA addition measured after 5 to 30 mins by LC-UV analysis; assay type: ADME, Macaca fascicularis; summary of the method: as §2
Liver microsome [6] = test: Drug metabolism in Sprague-Dawley rat liver microsomes assessed as N'-glucuronide-triclocarban formation incubated for 5 mins prior to UDPGA addition measured after 5 to 30 mins by LC-UV analysis; assay type: ADME; summary of the method: as §2
[7] = molecular target: T3, UDP-glucuronosyltransferase 1A4 (Homo sapiens, UniProt P22310); test: Drug metabolism assessed as human UGT1A4-mediated N'-glucuronide-triclocarban formation expressed in baculovirus infected insect sf9 cells incubated for 5 mins prior to UDPGA addition measured after 5 to 30 mins by LC-UV analysis; assay type: ADME; summary of the method: as §2
T3 sequence (P22310 whole entry): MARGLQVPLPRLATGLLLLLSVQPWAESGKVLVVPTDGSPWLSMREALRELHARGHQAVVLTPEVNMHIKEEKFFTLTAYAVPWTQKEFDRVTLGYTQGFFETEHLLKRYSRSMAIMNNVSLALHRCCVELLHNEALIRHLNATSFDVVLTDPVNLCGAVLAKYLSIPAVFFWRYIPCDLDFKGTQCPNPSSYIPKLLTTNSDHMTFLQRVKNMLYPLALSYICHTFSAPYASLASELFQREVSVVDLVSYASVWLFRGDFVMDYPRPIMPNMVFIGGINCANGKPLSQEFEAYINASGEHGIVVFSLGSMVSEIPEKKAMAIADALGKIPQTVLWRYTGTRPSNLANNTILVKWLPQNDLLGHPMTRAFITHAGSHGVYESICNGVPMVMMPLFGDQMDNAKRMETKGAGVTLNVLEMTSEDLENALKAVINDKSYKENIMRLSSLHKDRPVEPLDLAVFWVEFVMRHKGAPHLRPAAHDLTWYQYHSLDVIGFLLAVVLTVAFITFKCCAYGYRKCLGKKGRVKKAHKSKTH

[8] = molecular target: T1, UDP-glucuronosyltransferase 1A9; test: Drug metabolism assessed as human UGT1A9-mediated N'-glucuronide-triclocarban formation expressed in baculovirus infected insect sf9 cells incubated for 5 mins prior to UDPGA addition measured after 30 mins by LC-ESI-MS analysis; assay type: ADME; settings: sf9, 0.5 h; summary of the method: as §1
Liver microsome [9] = test: Drug metabolism in Sprague-Dawley rat liver microsomes assessed as N-glucuronide-triclocarban formation incubated for 5 mins prior to UDPGA addition measured after 5 to 30 mins by LC-UV analysis; assay type: ADME; summary of the method: as §2

CLH [1]: 19100 µL/min/mg
SMILES: O=C(Nc1ccc(Cl)c(Cl)c1)Nc1ccc(Cl)cc1O

SMILES: O=C(Nc1ccc(Cl)cc1)Nc1ccc(Cl)c(Cl)c1 [TRICLOCARBAN]
Drug metabolism [2]: metabolite_detected
Drug metabolism [3]: metabolite_not_detected
Drug excretion [4]: metabolite_detected
Drug metabolism [5]: metabolite_not_detected
Drug metabolism (Liver microsome [6]): metabolite_not_detected
Drug metabolism [7]: metabolite_not_detected
Drug metabolism [8]: metabolite_detected
Drug metabolism (Liver microsome [9]): metabolite_not_detected
